# Rows were chosen to be rich in hits. Some 9.2% of all compounds tested hit in one or more screens of this group.
# H69AR growth 86K – blocks growth of human H69AR lung tumor cells | H69AR lung tumor viability, ATP luminescence, 72 h; active compounds read low | viability, % at 10 µM | 6% of 85,000 active | AID 598;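 active = viability at or below 40%; inactive = viability above 40%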;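 note: multidrug resistant small cell line overexpressing MRP-1 efflux transporter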
# ERb SRC1 inh – ER-beta (human) coactivator binding inhibition. Q92731. TR-FRET ER-beta LBD / SRC1-Cy5 peptide binding; receptor agonist-loaded with 1 µM estradiol. inhibition, % at 25.6 µM. 1.3% of 86,000 active. AID 633;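 active = compounds whose percent inhibition of the receptor-coactivator binding signal exceeds about 50% in the single-dose screen, limit read from the data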
# Fibroblast inh – blocks proliferation of human lung fibroblasts | LL 47 human lung fibroblast viability, ATP luminescence; active compounds read low | viability, % at 10 µM | 1.1% of 85,000 active;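 active = viability at or below 50% in the single dose screen; inactive = viability above 50%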;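 note: compound exposure lasted 72 h before the ATP readout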
#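 Material: Human LL 47 lung fibroblast cells | Input: 1,150 cells/well | Buffer or medium: IMEM plus 15% FBS | Compound dosing: 0.1% DMSO in all compound wells | Times: Overnight cell rest, 72 h compound treatment at 37 °C | Signal: CellTiter-Glo luminescence measuring cellular ATP | Measure: % viability versus median cells-only luminescence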
# ERa SRC1 inh – ER-alpha (human) coactivator binding inhibition; P03372; inhibition, % at 25.6 µM; TR-FRET ER-alpha LBD / SRC-1 peptide, estradiol-bound; 1.7% of 86,000 active; AID 629; in the data active = inhibition above about 50%
# Target sequence (P03372 whole entry, looked up, the tested form may be a part): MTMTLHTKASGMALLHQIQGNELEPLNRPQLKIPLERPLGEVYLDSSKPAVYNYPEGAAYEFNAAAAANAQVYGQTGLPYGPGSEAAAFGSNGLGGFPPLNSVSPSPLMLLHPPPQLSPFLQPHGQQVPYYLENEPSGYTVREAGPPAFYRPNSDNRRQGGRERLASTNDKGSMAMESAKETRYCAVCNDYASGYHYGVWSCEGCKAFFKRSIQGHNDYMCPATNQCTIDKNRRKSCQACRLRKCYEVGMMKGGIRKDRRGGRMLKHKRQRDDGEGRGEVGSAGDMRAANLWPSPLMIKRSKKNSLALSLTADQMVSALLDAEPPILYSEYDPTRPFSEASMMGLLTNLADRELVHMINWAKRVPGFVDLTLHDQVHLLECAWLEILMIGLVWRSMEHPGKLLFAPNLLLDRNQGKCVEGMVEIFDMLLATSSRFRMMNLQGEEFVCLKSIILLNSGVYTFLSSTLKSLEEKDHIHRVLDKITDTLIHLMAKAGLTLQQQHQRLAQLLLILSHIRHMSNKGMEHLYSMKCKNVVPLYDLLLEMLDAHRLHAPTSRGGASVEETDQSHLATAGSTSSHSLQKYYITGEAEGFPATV
# ERa SRC1 pot – ER-alpha (human) coactivator binding potentiation | P03372 | TR-FRET ERalpha-LBD/SRC-Cy5 coactivator binding, 2 h; 100 = basal binding, no effect | coactivator binding (% of control), % at 25.6 µM | 1.3% of 86,000 active; in the data active = activity above about 200%;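 note: binding measured in presence of low estradiol as agonist stimulus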
# HUVEC prolif 384 – human endothelial cell proliferation inhibition; HUVEC proliferation, CellTiter-Glo luminescence, 72 h; active compounds read low; viability, % at 10 µM (by protocol); 1.1% of 86,000 active; AID 648;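 active = viability at or below 30%; inactive = viability above 30%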
# Hits are given with their value; – = inactive; · = not tested or not shown; [ ] = dose if it differs, or a comment.
SMILES,H69AR growth 86K,ERb SRC1 inh,Fibroblast inh,ERa SRC1 inh,ERa SRC1 pot,HUVEC prolif 384
CCN(CC)S(=O)(=O)c1ccc(Nc2nc3ccccc3n3nnnc23)cc1,–,–,·,85[fluorescence artefact?],–,–
CC1Sc2ccccc2N(CC(=O)N(C(C)C)C(C)C)C1=O (configuration not stated),–,–,–,–,–,–
c1ccc(-c2nnc(Cn3c4ccccc4c4nc5ccccc5nc43)o2)cc1,11.0,–,–,–,–,–
CCn1c(=O)cc(SCC(=O)Nc2ccccc2N2CCN(C)CC2)c2ccccc21,–,–,–,–,–,–
COc1ccc(CCn2c(N)cc(=O)[nH]c2=S)cc1OC,–,58[fluorescence artefact?],–,–,–,–
Cc1cc(/N=C/C=C2\N(C)c3ccccc3C2(C)C)n(CCC#N)n1,20,–,–,–,–,–
CC(C)OC(=O)c1cccc(C(=O)O)n1,–,–,–,–,–,–
Oc1ccc(Br)cc1CN1CCCCCCC1,–,–,–,–,–,–
C=CCc1ccc(OCC(O)CN2CCCCC2)c(OC)c1 (configuration not stated),–,–,–,–,–,–
Cc1ccc(S(=O)(=O)Cn2nnnc2C(C(C)C)N2CCN(c3nc4ccccc4s3)CC2)cc1 (configuration not stated),27,–,–,–,–,–
Cn1c(=O)c2c(ncn2CC(=O)Nc2ccc(Cl)cc2Cl)n(C)c1=O,–,–,–,–,–,–
c1ccc(CN2CCN(c3nc(-c4ccccn4)nc4ccccc34)CC2)cc1,3.2,–,45,–,–,14
CCOC(=O)NC1(C(F)(F)F)C(=O)N(Cc2ccccc2)C2=C1C(=O)CC(C)(C)C2 (configuration not stated),–,–,–,–,–,–
CCC(C)NS(=O)(=O)c1ccc(S(=O)(=O)N2CCCC3(CCCCC3)C2)cc1 (configuration not stated),–,–,–,–,–,–
N#C/C(=N\Nc1ccccc1F)C(=N)N1CCCCC1,–,60.0[fluorescence artefact?],–,–,–,–
CCc1nc2ccccc2n1CCC(=O)O,–,–,–,–,–,–
Cc1cc2c(=O)n(Cc3ccco3)c(SCC(=O)NCc3ccco3)nc2s1,–,–,–,–,–,–
Cc1cc(N2CCOCC2)nc(NCc2ccccc2)n1,–,–,–,–,–,–
CC(/C(O)=C(\C#N)c1nc2ccccc2n1C)N1C(=O)c2ccccc2C1=O (configuration not stated),–,–,–,–,–,–
COc1cc(NC(=O)COc2ccc(-n3cnnn3)cc2)c(OC)cc1Cl,–,67[fluorescence artefact?],–,77,–,–
O=C(CSc1nc2sc3c(c2c(=O)n1Cc1ccco1)CCC3)N1CCc2ccccc21,29,–,–,–,344,–
Cc1noc(C)c1C(=O)N1CCCc2ccccc21,–,–,–,–,–,–
COC(=O)c1ccccc1NC(=O)Cn1c(-c2nonc2N)nc2ccccc21,8.2,–,47,–,–,22
COC(=O)c1sccc1NS(=O)(=O)c1ccc(OC)cc1,15,–,–,–,–,–
CC(=O)N1CCc2cc(S(=O)(=O)NC(CC(C)C)C(=O)N3CCn4c3nc3ccccc34)ccc21 (configuration not stated),–,–,–,–,–,–
SMILES,H69AR growth 86K,ERb SRC1 inh,Fibroblast inh,ERa SRC1 inh,ERa SRC1 pot,HUVEC prolif 384
CCc1nc2sc3c(c2c(=O)o1)CCCC3,–,–,–,–,–,–
O=C(c1ccc2c(c1)N(Cc1ccccc1)CCS2)N1CCCCC1,–,–,–,–,–,–
COc1ccccc1-c1nc2s/c(=C\c3cccs3)c(=O)n2n1,–,–,–,67.0[fluorescence artefact?],–,–
CCOC(=O)c1sc(C)c2c(=O)n(CCCN3CCOCC3)cnc12,–,–,–,–,–,–
Cc1ccc2c(c1)c1c3n2CCN=C3CCC1,–,–,–,–,–,–
Clc1ccccc1-c1ccc(CN2CCN(c3ccccc3)CC2)o1,–,–,–,–,–,–
c1coc(CN2CCN(C(c3cccs3)c3nnnn3C3CCCC3)CC2)c1 (configuration not stated),–,–,–,–,–,–
COc1ccc(OC)c(Nc2cc(-c3ccccc3)nc(N)n2)c1,25,–,–,–,–,–
Cc1ccc2nsnc2c1S(=O)(=O)N(Cc1cc2cccc(C)c2[nH]c1=O)CC1CCCO1 (configuration not stated),10,–,–,–,–,–
O=c1c2ccccc2sn1-c1cc(S(=O)(=O)N2CCOCC2)ccc1N1CCCC1,1.0,–,–,–,–,–
COCCNC(=O)c1cc2ncc(Br)cn2n1,–,–,–,–,–,–
COc1ccc(C(=O)C(CN2CCOCC2)c2ccccc2)cc1F (configuration not stated),1.9,–,15,–,–,–
COc1ccc(C2C(C#N)=C(C)NC3=C2S(=O)(=O)c2ccccc23)cc1 (configuration not stated),–,–,–,–,–,–
O=C(/C=C/Sc1ccccc1)c1ccccc1,2.2,–,8.3,–,–,–
c1cc2c(cc1C1CCCCC1)c1c3n2CCCNC3CCC1 (configuration not stated),1.3,–,2.6,–,–,2.7
COC(=O)/C=C1\C(=O)N(c2nc3ccccc3s2)C(=S)N1c1ccc(F)cc1,–,–,49.7,–,–,–
COc1ccccc1C(=O)Nc1ccc2oc(-c3ccc(F)cc3)nc2c1,–,–,–,–,252,–
Cc1cc(OCc2nn[nH]n2)c2c(C)c(Cc3ccccc3)c(=O)oc2c1,–,–,–,–,–,–
CC(C)c1nc2oc3c(NCC4CCCO4)ncnc3c2c2c1COC(C)(C)C2 (configuration not stated),36.1,–,–,–,–,–
CCC(C)n1c(NC(=O)c2ccccc2)c(C#N)c2nc3ccccc3nc21 (configuration not stated),2.9,–,–,–,–,–
CC(C)Cc1nc2oc3c(NCCCN4CCOCC4)ncnc3c2c2c1CCC2,–,–,–,–,–,–
Cc1c(N=C/C=C2\N(C)c3ccccc3C2(C)C)c(=O)n(-c2ccccc2)n1C,–,–,–,–,–,–
CCCCc1ccc(Nc2nc(CCC)cc(=O)[nH]2)cc1,–,–,–,–,–,2.5
CCOc1cc(S(=O)(=O)N2CC=C(c3ccc(F)cc3)CC2)c(OCC)cc1-n1cnnn1,12,–,48,–,–,–
CCCc1[nH]nc2c1C(c1ccc(OC(=O)N3CCOCC3)c(OC)c1)C(C#N)=C(N)O2 (configuration not stated),–,–,–,–,–,–
SMILES,H69AR growth 86K,ERb SRC1 inh,Fibroblast inh,ERa SRC1 inh,ERa SRC1 pot,HUVEC prolif 384
O/N=C\c1cccn1-c1ccc(Br)cc1,–,–,–,–,–,–
CCOc1ccc2[nH]c(=O)c(CN(Cc3cccs3)Cc3nnnn3C(C)(C)CC)cc2c1,28,–,–,–,–,–
CN(C)c1ccc(NC(=O)Cn2cc3c(n2)CCCC3)cc1,–,95[fluorescence artefact?],–,85[fluorescence artefact?],–,–
Fc1cccc(Nc2nc3ccccc3n3nnnc23)c1,–,–,–,–,–,–
COc1ccc(NC(=O)CSc2nnc(CNC(=O)COc3ccc(Cl)cc3)o2)c(OC)c1,–,–,44,–,–,–
COc1ccc(NCc2nnc(SCC(=O)c3ccc(OC)cc3)o2)cc1,–,–,–,–,–,–

# Bioassay records deposited in PubChem by several laboratories.
